Assay results published in ChEMBL document CHEMBL2417507, “Synthesis and bioevaluation of some new isoniazid derivatives” (Bioorg Med Chem, 2013).
≈ marks a conversion by molar mass, not a printed value. Calls of active or inactive are those of the source. The calls are words filed in the database; no cut-off is given here.

Columns and labels:
Pseudomonas aeruginosa [1] = experiment: Antibacterial activity against Pseudomonas aeruginosa ATCC 27853 assessed as growth inhibition at 1 mg/mL after 24 hrs by agar-disk diffusion technique; assay type: functional, organism-based
Procedure, shortened: (§1)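 Agar-disk diffusion, adapted: plates seeded with 0.5 McFarland suspension prepared from 24 h cultures; 5 µL of a 1 mg/mL compound solution spotted onto the seeded solid medium; incubated 24 h at 37 °C. Stocks made in DMSO.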

Enterobacter cloacae = experiment: Antibacterial activity against Enterobacter cloacae 1845 assessed as growth inhibition at 1 mg/mL after 24 hrs by agar-disk diffusion technique; assay type: functional, organism-based; procedure, shortened: as §1
Escherichia coli = experiment: Antibacterial activity against Escherichia coli 1777 assessed as growth inhibition at 1 mg/mL after 24 hrs by agar-disk diffusion technique; assay type: functional, organism-based; procedure, shortened: as §1
Pseudomonas aeruginosa [2] = experiment: Antibacterial activity against Pseudomonas aeruginosa 1144 assessed as growth inhibition at 1 mg/mL after 24 hrs by agar-disk diffusion technique; assay type: functional, organism-based; procedure, shortened: as §1
HCT-8 [3] = experiment: Cell cycle arrest in human HCT8 cells assessed as accumulation at S phase at 12.5 ug/mL after 24 hrs by propidium iodide staining-based flow cytometric analysis (reference value: 39.43%); assay type: ADME; conditions: hct-8, 24 h
HCT-8 [4] = experiment: Cytotoxicity against human HCT8 cells at 25 ug/mL after 24 hrs by trypan blue exclusion assay; assay type: cell-based; conditions: hct-8, 24 h
Procedure, shortened: (§2)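 HCT8 cells (3 × 10^5 per 3.5-cm well) treated 24 h, then trypsinised, spun and resuspended in PBS. Suspension mixed 1:1 with 0.4% trypan blue for 1 min and viable/non-viable cells counted on a haemocytometer. Each experiment repeated three times.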

HCT-8 [5] = experiment: Induction of apoptosis in human HCT8 cells assessed as early apoptotic cells at 25 ug/mL after 24 hrs by Annexin V-FITC and propidium iodide staining-based flow cytometric analysis (reference value: 1.57%); assay type: cell-based; conditions: hct-8, 24 h
Acinetobacter baumannii [6] = experiment: Antibacterial activity against Acinetobacter baumannii 125 assessed as growth inhibition at 1 mg/mL after 24 hrs by agar-disk diffusion technique; assay type: functional, organism-based; procedure, shortened: as §1
Acinetobacter baumannii [7] = experiment: Antibacterial activity against Acinetobacter baumannii 192 assessed as growth inhibition at 1 mg/mL after 24 hrs by agar-disk diffusion technique; assay type: functional, organism-based; procedure, shortened: as §1
Proteus mirabilis = experiment: Antibacterial activity against Proteus mirabilis 1751 assessed as growth inhibition at 1 mg/mL after 24 hrs by agar-disk diffusion technique; assay type: functional, organism-based; procedure, shortened: as §1
Klebsiella pneumoniae = experiment: Antibacterial activity against Klebsiella pneumoniae 1756 assessed as growth inhibition at 1 mg/mL after 24 hrs by agar-disk diffusion technique; assay type: functional, organism-based; procedure, shortened: as §1
[8] = Induction of apoptosis in human HCT8 cells assessed as viable cells at 25 ug/mL after 24 hrs by Annexin V-FITC and propidium iodide staining-based flow cytometric analysis (reference value: 87.7%); assay type: cell-based, HCT-8; conditions: read-out: Activity
Pseudomonas putida = experiment: Antibacterial activity against Pseudomonas putida 160 assessed as growth inhibition at 1 mg/mL after 24 hrs by agar-disk diffusion technique; assay type: functional, organism-based; procedure, shortened: as §1
Pseudomonas aeruginosa [9] = experiment: Antibacterial activity against Pseudomonas aeruginosa 165 assessed as growth inhibition at 1 mg/mL after 24 hrs by agar-disk diffusion technique; assay type: functional, organism-based; procedure, shortened: as §1
Acinetobacter baumannii [10] = experiment: Antibacterial activity against Acinetobacter baumannii 135 assessed as growth inhibition at 1 mg/mL after 24 hrs by agar-disk diffusion technique; assay type: functional, organism-based; procedure, shortened: as §1
Acinetobacter baumannii [11] = experiment: Antibacterial activity against Acinetobacter baumannii 247 assessed as growth inhibition at 1 mg/mL after 24 hrs by agar-disk diffusion technique; assay type: functional, organism-based; procedure, shortened: as §1
Acinetobacter baumannii [12] = experiment: Antibacterial activity against Acinetobacter baumannii 136 assessed as growth inhibition at 1 mg/mL after 24 hrs by agar-disk diffusion technique; assay type: functional, organism-based; procedure, shortened: as §1
Staphylococcus aureus = experiment: Antibacterial activity against Staphylococcus aureus assessed as growth inhibition at 1 mg/mL after 24 hrs by agar-disk diffusion technique; assay type: functional, organism-based; procedure, shortened: as §1
[13] = test system: Mycobacterium tuberculosis; experiment: Antimycobacterial activity against Mycobacterium tuberculosis after 8 days by micro plate Alamar Blue assay; assay type: functional; conditions: 192 h
Procedure, shortened: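 Clinical M. tuberculosis strain grown in Middlebrook 7H9 broth. Compounds were dissolved in DMSO and serially diluted twofold on the plate, final 25 to 0.012 µg/mL. Plates were sealed and held 8 days at 37 °C. Alamar Blue with 10% Tween 80 (1:1) was then added for another 24 h at 37 °C. MIC was the lowest concentration preventing the blue-to-pink change.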

HCT-8 [14] = experiment: Induction of apoptosis in human HCT8 cells assessed as necrotic cells at 25 ug/mL after 24 hrs by Annexin V-FITC and propidium iodide staining-based flow cytometric analysis (reference value: 7.73%); assay type: cell-based; conditions: hct-8, 24 h
Acinetobacter baumannii [15] = experiment: Antibacterial activity against Acinetobacter baumannii 122 assessed as growth inhibition at 1 mg/mL after 24 hrs by agar-disk diffusion technique; assay type: functional, organism-based; procedure, shortened: as §1
Morganella morganii = experiment: Antibacterial activity against Morganella morganii 2810 assessed as growth inhibition at 1 mg/mL after 24 hrs by agar-disk diffusion technique; assay type: functional, organism-based; procedure, shortened: as §1
HCT-8 [16] = experiment: Cell cycle arrest in human HCT8 cells assessed as accumulation at G2/M phase at 12.5 ug/mL after 24 hrs by propidium iodide staining-based flow cytometric analysis (reference value: 13.83%); assay type: ADME; conditions: hct-8, 24 h
HCT-8 [17] = experiment: Cell cycle arrest in human HCT8 cells assessed as accumulation at G0/G1 phase at 12.5 ug/mL after 24 hrs by propidium iodide staining-based flow cytometric analysis (reference value: 46.43%); assay type: ADME; conditions: hct-8, 24 h
Staphylococcus hominis = experiment: Antibacterial activity against Staphylococcus hominis 1813 assessed as growth inhibition at 1 mg/mL after 24 hrs by agar-disk diffusion technique; assay type: functional, organism-based; procedure, shortened: as §1
[18] = test system: Radical scavenging activity; experiment: Antioxidant activity assessed as DPPH radical scavenging activity at 0.1 mg/mL after 30 mins under dark conditions by spectrophotometric analysis relative to control; assay type: functional
Procedure, shortened: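 Compounds dissolved in methanol at 0.1 mg/mL; 0.2 mL mixed with 1.8 mL of 2 × 10^-4 M DPPH in methanol and kept in the dark 30 min. Absorbance read at 517 nm. The blank was DPPH plus methanol. TAC (%) = (Abs initial − Abs 30 min)/Abs initial × 100.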

HCT-8 [19] = experiment: Induction of apoptosis in human HCT8 cells assessed as late apoptotic cells at 25 ug/mL after 24 hrs by Annexin V-FITC and propidium iodide staining-based flow cytometric analysis (reference value: 2.97%); assay type: cell-based; conditions: hct-8, 24 h
Citrobacter koseri = experiment: Antibacterial activity against Citrobacter koseri 1742 assessed as growth inhibition at 1 mg/mL after 24 hrs by agar-disk diffusion technique; assay type: functional, organism-based; procedure, shortened: as §1
Enterococcus faecalis = experiment: Antibacterial activity against Enterococcus faecalis 2920 assessed as growth inhibition at 1 mg/mL after 24 hrs by agar-disk diffusion technique; assay type: functional, organism-based; procedure, shortened: as §1
HCT-8 [20] = experiment: Induction of apoptosis in human HCT8 cells assessed as late apoptotic cells at 50 ug/mL after 24 hrs by Annexin V-FITC and propidium iodide staining-based flow cytometric analysis (reference value: 2.97%); assay type: cell-based; conditions: hct-8, 24 h
HCT-8 [21] = experiment: Cell cycle arrest in human HCT8 cells assessed as accumulation at G2/M phase at 25 ug/mL after 24 hrs by propidium iodide staining-based flow cytometric analysis (reference value: 13.83%); assay type: ADME; conditions: hct-8, 24 h
HCT-8 [22] = experiment: Cell cycle arrest in human HCT8 cells assessed as accumulation at G0/G1 phase at 25 ug/mL after 24 hrs by propidium iodide staining-based flow cytometric analysis (reference value: 46.43%); assay type: ADME; conditions: hct-8, 24 h
[23] = Induction of apoptosis in human HCT8 cells assessed as viable cells at 50 ug/mL after 24 hrs by Annexin V-FITC and propidium iodide staining-based flow cytometric analysis (reference value: 87.7%); assay type: cell-based, HCT-8; conditions: read-out: Activity
HCT-8 [24] = experiment: Induction of apoptosis in human HCT8 cells assessed as necrotic cells at 50 ug/mL after 24 hrs by Annexin V-FITC and propidium iodide staining-based flow cytometric analysis (reference value: 7.73%); assay type: cell-based; conditions: hct-8, 24 h
HCT-8 [25] = experiment: Cell cycle arrest in human HCT8 cells assessed as accumulation at S phase at 25 ug/mL after 24 hrs by propidium iodide staining-based flow cytometric analysis (reference value: 39.43%); assay type: ADME; conditions: hct-8, 24 h
HCT-8 [26] = experiment: Decrease in NAT2 gene expression in human HCT8 cells at 25 ug/mL after 24 hrs by RT-PCR analysis; assay type: ADME, cell-based; conditions: hct-8, 24 h
HCT-8 [27] = experiment: Induction of apoptosis in human HCT8 cells assessed as early apoptotic cells at 50 ug/mL after 24 hrs by Annexin V-FITC and propidium iodide staining-based flow cytometric analysis (reference value: 1.57%); assay type: cell-based; conditions: hct-8, 24 h
HCT-8 [28] = experiment: Cytotoxicity against human HCT8 cells at 50 ug/mL after 24 hrs by trypan blue exclusion assay; assay type: cell-based; conditions: hct-8, 24 h; procedure, shortened: as §2
HCT-8 [29] = experiment: Decrease in NAT1 gene expression in human HCT8 cells at 25 ug/mL after 24 hrs by RT-PCR analysis; assay type: ADME, cell-based; conditions: hct-8, 24 h

NC(S)(/C=C/c1ccc(Cl)cc1)NNC(=O)c1ccncc1 (stereo unspecified)
growth inhibition (GI) (Pseudomonas aeruginosa [1]): Active
growth inhibition (GI) (Enterobacter cloacae): Active
growth inhibition (GI) (Escherichia coli): Active
growth inhibition (GI) (Pseudomonas aeruginosa [2]): Active
Activity (HCT-8 [3]): 29.41%
Activity (HCT-8 [4]): Toxic
Activity (HCT-8 [5]): 1.63%
growth inhibition (GI) (Acinetobacter baumannii [6]): Active
growth inhibition (GI) (Acinetobacter baumannii [7]): Active
growth inhibition (GI) (Proteus mirabilis): Active
growth inhibition (GI) (Klebsiella pneumoniae): Active
viability at 24 h, 25 ug/mL [8]: 55.4%
growth inhibition (GI) (Pseudomonas putida): Active
growth inhibition (GI) (Pseudomonas aeruginosa [9]): Active
growth inhibition (GI) (Acinetobacter baumannii [10]): Active
growth inhibition (GI) (Acinetobacter baumannii [11]): Active
growth inhibition (GI) (Acinetobacter baumannii [12]): Active
growth inhibition (GI) (Staphylococcus aureus): Active
MIC [13]: 6.25 µg/mL (≈ 18.7 µM)
Activity (HCT-8 [14]): 23.7%
growth inhibition (GI) (Acinetobacter baumannii [15]): Active
growth inhibition (GI) (Morganella morganii): Active
Activity (HCT-8 [16]): 15.59%
Activity (HCT-8 [17]): 52.35%
growth inhibition (GI) (Staphylococcus hominis): Active
TAC [18]: 25.7%
Activity (HCT-8 [19]): 19.3%
growth inhibition (GI) (Citrobacter koseri): Active
growth inhibition (GI) (Enterococcus faecalis): Active

NC(=S)/C=C/c1ccc(Cl)cc1
growth inhibition (GI) (Pseudomonas aeruginosa [1]): inactive
Activity (HCT-8 [20]): 33.7%
growth inhibition (GI) (Acinetobacter baumannii [6]): inactive
Activity (HCT-8 [21]): 13.01%
Activity (HCT-8 [22]): 31.35%
growth inhibition (GI) (Proteus mirabilis): inactive
growth inhibition (GI) (Klebsiella pneumoniae): inactive
growth inhibition (GI) (Pseudomonas putida): Active
viability at 24 h, 50 ug/mL [23]: 18.7%
growth inhibition (GI) (Acinetobacter baumannii [10]): Active
growth inhibition (GI) (Acinetobacter baumannii [11]): inactive
growth inhibition (GI) (Acinetobacter baumannii [12]): Active
growth inhibition (GI) (Staphylococcus aureus): Active
Activity (HCT-8 [24]): 24.9%
Activity (HCT-8 [25]): 56.31%
Activity (HCT-8 [26]): Toxic
Activity (HCT-8 [27]): 22.7%
growth inhibition (GI) (Morganella morganii): inactive
Activity (HCT-8 [28]): Toxic
TAC [18]: 15.7%

NC(=S)/C=C/c1ccccc1
growth inhibition (GI) (Enterobacter cloacae): Active
Activity (HCT-8 [29]): Toxic
growth inhibition (GI) (Escherichia coli): Active
Activity (HCT-8 [20]): 36%
Activity (HCT-8 [21]): 27.82%
Activity (HCT-8 [22]): 33.09%
growth inhibition (GI) (Proteus mirabilis): Active
growth inhibition (GI) (Klebsiella pneumoniae): Active
growth inhibition (GI) (Pseudomonas putida): Active
viability at 24 h, 50 ug/mL [23]: 28.3%
growth inhibition (GI) (Pseudomonas aeruginosa [9]): Active
growth inhibition (GI) (Acinetobacter baumannii [10]): Active
growth inhibition (GI) (Acinetobacter baumannii [12]): Active
growth inhibition (GI) (Staphylococcus aureus): Active
Activity (HCT-8 [24]): 22.9%
Activity (HCT-8 [25]): 43.45%
Activity (HCT-8 [27]): 12.9%
growth inhibition (GI) (Acinetobacter baumannii [15]): Active
growth inhibition (GI) (Staphylococcus hominis): Active
Activity (HCT-8 [28]): Toxic
TAC [18]: 35.7%
growth inhibition (GI) (Citrobacter koseri): Active
